Test results: ChEMBL document CHEMBL1629474, “Massive screening yields novel and selective Trypanosoma cruzi triosephosphate isomerase dimer-interface-irreversible inhibitors with anti-trypanosomal activity” (Eur J Med Chem, 2010)
Calls of active or inactive are those of the source. How the calls were made is not given here.

Columns and labels:
[1] = Selectivity for Trypanosoma cruzi triosephosphate isomerase over human triosephosphate isomerase
Trypanosoma cruzi = test: Antiparasitic activity against Trypanosoma cruzi T2 epimastigotes assessed as growth inhibition at 25 uM after 5 days; type: functional
Method in brief: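 Late-log epimastigotes were grown axenically at 28 °C in BHI-tryptose with 5% fetal calf serum and seeded at 2×10^6/mL in medium containing compound (DMSO stock; final DMSO ≤1%, 1% DMSO control). Growth was read as A590 at day 0 and day 5. Inhibition = {1 − [(Ap − A0p)/(Ac − A0c)]} × 100. Means of two experiments.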

[2] = molecular target: Triosephosphate isomerase, glycosomal (Trypanosoma cruzi) (UniProt P52270); test: Inhibition of Trypanosoma cruzi triosephosphate isomerase at 400 uM after 2 hrs
Method in brief: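 Recombinant E. coli-expressed enzyme, dialyzed into 100 mM triethanolamine/10 mM EDTA pH 7.4, was incubated with compound (DMSO stock) in 100 mM triethanolamine, 10 mM EDTA, pH 7.4, 10% DMSO at 36 °C for 2 h. An aliquot was then assayed for activity (glyceraldehyde 3-phosphate to dihydroxyacetone phosphate, α-glycerol phosphate dehydrogenase-coupled) with 5 ng enzyme. Irreversible inhibition was scored as loss of activity; means of two experiments.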

Chain of Triosephosphate isomerase, glycosomal (Trypanosoma cruzi) (P52270 whole entry): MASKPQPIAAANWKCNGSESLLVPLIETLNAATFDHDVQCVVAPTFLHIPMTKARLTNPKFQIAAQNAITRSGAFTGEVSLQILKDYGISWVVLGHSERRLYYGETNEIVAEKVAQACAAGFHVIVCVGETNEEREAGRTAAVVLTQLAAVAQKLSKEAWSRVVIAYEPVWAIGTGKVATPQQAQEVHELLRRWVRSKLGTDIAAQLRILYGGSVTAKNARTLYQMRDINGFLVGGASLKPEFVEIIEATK

Row | SMILES | Ratio [1] | inhibition [2] | Activity (Trypanosoma cruzi)
1 | Cc1ccc2no[n+]([O-])c2c1 | > 4 | 8% | Active
2 | Cc1nnc[n+]([O-])c1/C=C/c1ccc2c(c1)OCO2 | > 4 | 40% | Active
3 | [O-][n+]1onc2ccc(/C=C/c3ccccc3)cc21 | > 4 | 66% | Active
4 | O=C(/C=C/c1ccccc1)c1ccccc1 | > 4 | 33% | Active
5 | O=[N+]([O-])c1ccc(N2CCOCC2)c([N+](=O)[O-])c1 | > 4 | 19% | Active
6 | CCCCCCNC(=O)N/N=C/c1ccc2no[n+]([O-])c2c1 | > 4 | 43% | Active
7 | O=[N+]([O-])c1ccc(/N=C/c2ccccc2[N+](=O)[O-])cc1 | > 4 | 34% | Active
8 | O=C(N/N=C/c1ccc([N+](=O)[O-])o1)N1CCOCC1 | > 4 | 0% | Active
9 | Cc1c(C(=O)Nc2ccccc2)[n+]([O-])c2cc(CNC/C=C/c3ccccc3)ccc2[n+]1[O-] | > 4 | 23% | Active
10 | Cc1no[n+]([O-])c1/C=N/NC(N)=O | > 4 | 2% | Active
11 | [O-][n+]1onc(-c2ccccc2)c1CN1CCN(c2ncccn2)CC1 | > 4 | 8% | Active
12 | CC1(C)[N+]([O-])=c2ccc(/C=C/c3ccc4c(c3)OCO4)cc2=[N+]1[O-] | > 4 | 23% | Active
13 | N#Cc1c2ccccc2[n+]([O-])n1-c1cccc2ccccc12 | > 4 | 16% | Active
14 | CN(CCCN(C)Cc1cccc2ccccc12)Cc1cccc2ccccc12 | > 4 | 55% | Active
15 | CC1(C)[N+]([O-])=c2ccc(/C=C/c3ccccc3)cc2=[N+]1[O-] | > 4 | 0% | Active
16 | CCCCNC(=O)c1ccc2no[n+]([O-])c2c1 | > 4 | 12% | Active
17 | C=CCNC(=S)N/N=C/c1ccc2c(c1)[n+]([O-])c(C)c(C)[n+]2[O-] | > 4 | 42% | Active
18 | O=Cc1ccc(OCc2ccc3no[n+]([O-])c3c2)cc1 | > 4 | 0% | Active
19 | CC(=O)NCc1ccccc1 | > 4 | 32% | Active
20 | O=C(/C=C/c1ccco1)N1CCN(C/C=C/c2ccccc2)CC1 | > 4 | 0% | Active
21 | O=C(N/N=C/C=C/c1ccc([N+](=O)[O-])o1)Oc1ccccc1 | > 4 | 45% | Active

The next lines start with results.

Row | Ratio [1] | inhibition [2] | SMILES | Activity (Trypanosoma cruzi)
22 | > 4 | 6% | O=C(O)c1ccc(/C=C\c2ccc3no[n+]([O-])c3c2)cc1 | Active
23 | > 4 | 25% | CC(=O)Oc1c(C)c(C)c2c(c1C)CCC(C)(C(=O)NCCOc1c(S(=O)(=O)c3ccccc3)no[n+]1[O-])O2 (configuration not stated) | Active
24 | > 4 | 45% | C=CCNC(=S)N/N=C/c1ccc2c(c1)[n+]([O-])c(C#N)c(N)[n+]2[O-] | Active
25 | > 4 | 26% | Cc1nnc(C)[n+]([O-])c1/C=C/c1ccc(N(C)C)cc1 | Active
26 | > 4 | 18% | N#Cc1c(N)[n+]([O-])c2ccc(CN3CCN(C/C=C/c4ccccc4)CC3)cc2[n+]1[O-] | Active
27 | > 4 | 51% | O=C1C(=Cc2ccc([N+](=O)[O-])cc2)C(=O)N(C2CCCCC2)S(=O)(=O)N1C1CCCCC1 | Active
28 | > 4 | 11% | COc1ccc(/C=C/c2c(C)nnc[n+]2[O-])cc1 | Active
29 | > 4 | 7% | O=C(c1ccc2no[n+]([O-])c2c1)N1CCOCC1 | Active
30 | > 4 | 51% | O=S(=O)(/C=C\c1ccc2no[n+]([O-])c2c1)c1ccccc1 | Active
31 | > 4 | 17% | CC(=O)CC(=O)Nc1ccccc1 | Active
32 | > 4 | 20% | O=[N+]([O-])c1ccc(N2CCSCC2)c([N+](=O)[O-])c1 | Active
33 | > 4 | 31% | CC1(C)[N+]([O-])=c2ccc(CN3CCN(C/C=C/c4ccccc4)CC3)cc2=[N+]1[O-] | Active
34 | > 4 | 76% | O=S(=O)(NCc1ccccc1)NCc1ccccc1 | Active
35 | > 4 | 0% | COc1nn(CCOCCN2CCN(C/C=C/c3ccccc3)CC2)c2ccc([N+](=O)[O-])cc12 | Active
36 | > 4 | 0% | O=C1CC(=O)N(CCc2ccccc2)S(=O)(=O)N1CCc1ccccc1 | Active
37 | > 4 | 58% | C=CCNC(=S)N/N=C/c1ccc([N+](=O)[O-])s1 | Active
38 | > 4 | 26% | CC1(C)[N+]([O-])=c2ccc(COc3ccc(C=O)cc3)cc2=[N+]1[O-] | Active
39 | > 4 | 18% | O=[N+]([O-])c1ccc2c(c1)c(OCc1ccccc1)nn2CCOCCN1CCN(C/C=C/c2ccccc2)CC1 | Active
40 | > 4 | 35% | O=[N+]([O-])c1ccc2c(c1)[n+]([O-])c1n2CCC1 | Active
41 | > 4 | 56% | [O-][N+]1=c2cc(Cl)c(Cl)cc2=[N+]([O-])C12CCCC2 | Active
42 | > 4 | 38% | Cc1nncnc1CC(c1ccc([N+](=O)[O-])cc1)[N+]1([O-])CCOCC1 (configuration not stated) | Active
43 | > 4 | 0% | CCCCCCNS(=O)(=O)NCCCCCC | Active
44 | > 4 | 65% | CCOC(=O)c1nsc(-c2cc(C(C)(C)C)c(O)c(C(C)(C)C)c2)n1 | Active
45 | > 4 | 25% | O=C(/C=C/c1cccs1)c1ccccc1O | Active
46 | > 4 | 4% | CCCCCCNC(=O)N/N=C/c1c(-c2ccccc2)no[n+]1[O-] | Active
47 | > 4 | 15% | O=C(/C=C/c1ccccc1)c1ccccc1O | Active
48 | > 4 | 1% | CCCCNC(=O)N/N=C/C=C/c1ccc([N+](=O)[O-])o1 | Active
49 | > 4 | 4% | CCCN(CCC(C)C1CC=C(C)CC1)Cc1ccc2c(c1)=[N+]([O-])C(C)(C)[N+]=2[O-] (configuration not stated) | Active
